Sampled rows, rich in hits. Any-hit rate of the full collection: about 1%.
CAL PDZ FP-1: inhibitors of human CAL PDZ peptide binding | Q9HD26 | purified CAL PDZ, TMR-peptide fluorescence polarization, 1 h | inhibition, % at 24.9 µM | 300,000 compounds, 0.92% hits | AID 602252;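 active means mean inhibition of at least 30% with at least half of replicates also reaching 30%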;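 further: 0% = DMSO neutral control and 100% = excess unlabeled competitor peptide PRC23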
ERp5 block: inhibitors of human ERp5. 350,000 compounds, 0.05% hits. Q15084. inhibition, % at 9.99 µM. ERp5 insulin aggregation, absorbance 650 nm, 90 min;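 active means mean replicate inhibition above about 25%, with every replicate also reaching it, limit read from the data, passing the limit was not always enough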
RAD52 anneal inh: RAD52 (human) annealing inhibition. recombinant RAD52 DNA annealing, FRET fluorescence. inhibition, % at 18.7 µM. 360,000 compounds, 0.46% hits;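 active means every replicate showing at least 50% inhibition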
RAD54 branch: inhibitors of human RAD54 branch migration; Q92698; RAD54 Holliday junction branch migration, FAM/BHQ fluorescence; inhibition, % at 10.4 µM; 360,000 compounds, 0.14% hits; AID 602329;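 active means mean normalized replicate activity at least 40 and at least half of replicates scoring 40 or more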;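 further: 0% = median of neutral control wells and 100% = median of positive control wells; inhibitors cause a drop in the FAM fluorescence signal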
Target sequence (Q92698 whole entry, looked up): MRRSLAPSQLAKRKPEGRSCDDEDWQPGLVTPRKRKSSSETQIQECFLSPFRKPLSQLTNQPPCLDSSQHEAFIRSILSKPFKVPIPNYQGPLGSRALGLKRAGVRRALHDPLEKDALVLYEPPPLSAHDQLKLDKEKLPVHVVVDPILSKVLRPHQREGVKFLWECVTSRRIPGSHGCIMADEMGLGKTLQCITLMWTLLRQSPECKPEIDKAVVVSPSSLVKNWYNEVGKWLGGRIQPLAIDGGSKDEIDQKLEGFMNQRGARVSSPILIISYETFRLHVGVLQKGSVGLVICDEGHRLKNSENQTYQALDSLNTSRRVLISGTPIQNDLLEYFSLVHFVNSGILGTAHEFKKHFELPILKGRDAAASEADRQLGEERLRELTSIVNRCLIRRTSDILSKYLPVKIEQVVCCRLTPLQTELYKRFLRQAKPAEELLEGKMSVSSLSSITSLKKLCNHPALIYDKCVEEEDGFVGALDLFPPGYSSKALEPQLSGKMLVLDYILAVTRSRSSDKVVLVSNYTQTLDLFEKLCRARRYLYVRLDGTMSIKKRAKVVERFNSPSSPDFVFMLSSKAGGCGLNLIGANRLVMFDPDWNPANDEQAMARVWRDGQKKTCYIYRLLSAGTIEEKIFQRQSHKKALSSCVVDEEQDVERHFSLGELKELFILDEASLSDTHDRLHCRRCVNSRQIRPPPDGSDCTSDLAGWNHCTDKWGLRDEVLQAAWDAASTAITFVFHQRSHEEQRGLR
PDI turbidity: PDI (human) enzyme inhibition; P07237; PDI insulin aggregation turbidity, A650, 90 min; inhibition, % at 10 µM; 350,000 compounds, 0.052% hits; AID 588391;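 active means mean inhibition across replicates of 30% or more, whatever share of single replicates reach that level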
CAL PDZ FP-2: inhibitors of human CAL PDZ peptide binding; 330,000 compounds, 0.02% hits; inhibition, % at 20 µM; purified CAL PDZ, TMR-peptide fluorescence polarization, 1 h; Q9HD26;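 active means highest replicate inhibition of at least 40%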;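 further: plate controls were DMSO neutral control wells for no effect and unlabeled competitor peptide control wells for full effect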
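Test system: purified CerCALP PDZ construct; Compound dosing: one concentration, 20 µM compound; Also added: TMR-labelled reporter peptide T*-PRC34 bound in PDZ groove; Read-out: inhibition from polarization loss; Controls: unlabelled peptide and DMSO controls; Signal: FP readout, S and P plane fluorescence; Incubation: 1 h at RT.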
* marks the source's active call; other numbers are inactive results; i = inactive; . = no result given; + = active, no number.

SMILES | CAL PDZ FP-1 | ERp5 block | RAD52 anneal inh | RAD54 branch | PDI turbidity | CAL PDZ FP-2
COc1ccc2cc1Oc1ccc(cc1)CC1c3c(cc(OC)c4c3Oc3cc5c(cc3O4)CCNC5C2)CCN1C (centres undefined) | -3 | . | . | 91* | . | -2
C=CCN(C(=O)c1csnn1)C(C(=O)NCc1ccccc1)c1c(F)cccc1Cl (centres undefined) | 41* | 3 | -8 | -2 | 4 | 0
O=C(CN1CCc2ccccc21)NN1CC(=O)N(c2ccc(Cl)cc2)CC1=O | -4 | -1 | -16 | . | -12 | 0
COc1cc2c(cc1OC)-c1c(OC)c(OC)cc3ccnc(c13)C2=O | 2 | -2 | -114 | 88* | 2 | 2
CCCCn1c(N)c(N(CC)C(=O)c2ccccc2F)c(=O)[nH]c1=O | 33* | -1 | -10 | -4 | 4 | 0
Cc1ccc(NC(=O)c2cc3cccc([N+](=O)[O-])c3[nH]2)cc1 | 67* | 5 | -9 | . | -12 | -1
Cn1cnc(S(=O)(=O)N[C@H]2CC[C@@H](CC(=O)Nc3ccc(-c4ccccc4)cc3)O[C@@H]2CO)c1 | . | 2 | -5 | -5 | . | .
O=C(COC(=O)C1=COCCO1)Nc1ncc(C(F)(F)F)cc1Cl | 1 | . | . | -11 | 1 | -2
C[C@@H]1CN([C@@H](C)CO)C(=O)c2cc(NC(=O)CCN3CCOCC3)ccc2O[C@@H]1CN(C)C(=O)NC1CCCCC1 | . | 1 | -7 | -14 | . | .
CN1CCN(C(=O)c2cc(Cl)cc(Cl)c2)CC1 | 64* | -1 | -6 | 7 | 0 | .
COc1ccc(C2C(C#N)=C(N)N(N(C)C)C3=C2C(=O)CC(C)(C)C3)cc1OC (centres undefined) | -4 | -1 | -12 | . | 7 | 0
C[C@H](CO)N1C[C@H](C)[C@@H](CN(C)Cc2ccc(C(F)(F)F)cc2)Oc2ccc(NC(=O)C3CC3)cc2CC1=O | . | 0 | 4 | 1 | . | .
COc1ccc(Br)cc1CNc1ccc2[nH]c(=O)[nH]c2c1 | 67* | -8 | -8 | . | -6 | -1
CC(C)CNC(=O)CC1Nc2ccccc2NC1=O (centres undefined) | 95* | . | . | -6 | 0 | .
CC1CCCCN1C(=O)COC(=O)c1ccc(N2CCCC2=O)cc1 (centres undefined) | . | -3 | -2 | -4 | 1 | 1
CC(NC(=O)c1ccc(CS(C)(=O)=O)cc1)c1ccc(-n2ccnc2)cc1 (centres undefined) | -1 | 0 | -8 | -11 | 9 | 0
COC(=O)c1ccc(NC(=O)CN2C(=O)NC3(CCC(C)CC3)C2=O)cc1 (centres undefined) | 56* | 4 | -3 | 6 | 10 | -1
C[C@@H]1CN([C@@H](C)CO)C(=O)c2cc(C#CC3(O)CCCC3)cnc2O[C@H]1CN(C)C(=O)C1CCOCC1 | . | -1 | -7 | -3 | . | .
CCOC(=O)c1cc2nc(OCC)nc(OCC)c2[nH]1 | 41* | 1 | -15 | -4 | -1 | 0
O=C(Nc1cccnc1)c1ccc(NC(=O)c2ccco2)cc1 | 8 | . | . | 2 | 2 | -3
CCC(C)NC(=O)c1ccccc1-c1ccccc1C(=O)NC(C)CC (centres undefined) | 72* | -3 | -6 | -5 | -2 | 0
CCC(=O)N1CCc2cc(Br)cc(S(=O)(=O)N3CCCCCC3)c21 | -3 | . | . | 5 | 16 | -1
CN(C)CC#Cc1ccc([C@@H]2[C@H]3CN(CC4CC4)CCCCN3[C@H]2CO)cc1 | . | 1 | 74* | -9 | . | .
CCCCNCc1cc(OCC)c(OCC(N)=O)cc1Br | 38* | . | . | -4 | 1 | -3
NS(=O)(=O)c1ccc(CCNC(=O)Cc2ccc(S(=O)(=O)N3CCOCC3)s2)cc1 | 9 | 10 | -11 | 2 | -2 | 0
SMILES | CAL PDZ FP-1 | ERp5 block | RAD52 anneal inh | RAD54 branch | PDI turbidity | CAL PDZ FP-2
C[C@@H]1CN([C@H](C)CO)C(=O)Cc2cc(NC(=O)Nc3cccc4ccccc34)ccc2O[C@@H]1CN(C)C(=O)Nc1cccc2ccccc12 | . | 52* | 11 | 9 | . | .
N#Cc1ccc(C(=O)N(Cc2ccco2)c2c(N)n(Cc3ccccc3)c(=O)[nH]c2=O)cc1 | -7 | -7 | -14 | -1 | 33* | -1
COCCNC(=O)[C@H]1[C@H](CO)[C@H]2Cn3c(ccc(-c4ccccc4OC)c3=O)[C@H]2N1C(=O)C1CCC1 | . | 8 | 1 | . | . | .
O=C(Nc1ccc(Cl)cc1)N1CCc2ccccc2C1 | 43* | 9 | -32 | . | -5 | -1
CCN(CC)CCOc1ncnc2c1oc1ccccc12 | . | . | . | 16 | -2 | -1
COc1nc(Nc2nc3ccccc3c(=O)[nH]2)nc2ccc(C)cc12 | -7 | 21 | -1 | -2 | 1 | -5
CCC(=O)N1CCc2cc(Br)cc(S(=O)(=O)N3CCCCC3CC)c21 (centres undefined) | 74* | -1 | -2 | -7 | 2 | -1
Cc1ccccc1S(=O)(=O)N1CCCCN2[C@H](CO)[C@@H](c3ccc(-c4cccc(F)c4)cc3)[C@@H]2C1 | . | -3 | -28 | -1 | . | .
C[C@H]1CN([C@@H](C)CO)C(=O)Cc2cc(NC(=O)Nc3cccc4ccccc34)ccc2O[C@H]1CN(C)Cc1ccc2c(c1)OCO2 | . | -2 | 23 | 15 | . | .
C#CCOCCOCCOCCNc1nc(N2CCN(C(=O)CCCCCCCCCCNC(=O)Cn3cc(C[C@@H](C)O)nn3)CC2)nc(N2CCN(C(=O)CCCCCCCCCCNC(=O)[C@@H]([C@H](C)CC)n3cc(CCCCCN)nn3)CC2)n1 | -7 | . | . | 2 | 3 | -3
COc1ccccc1N1CCN(C2CCCN(C(=O)c3cc(C(C)C)on3)C2)CC1 (centres undefined) | . | 7 | -2 | 16 | 1 | .
Cc1sc2nc(COC(=O)c3cccc(S(=O)(=O)N(C)c4ccccc4)c3)[nH]c(=O)c2c1C | -5 | -1 | -367 | -20 | 3 | -1
C/C(=N\NC(=O)c1c[nH]c2ccccc12)c1ccc(C)o1 | -9 | . | . | 58* | 7 | 0
CCC(=O)Nc1ccc2c(c1)C(=O)N(C)C[C@@H](OC)[C@@H](C)CN(CCc1ccccc1)[C@@H](C)CO2 | . | 1 | 6 | 6 | . | .
CC(=O)Nc1ccc(C(=O)NNC(=O)c2cccc(C)c2)cc1 | 41* | 2 | 5 | -2 | -4 | -1
CN(Cc1ccccc1)S(=O)(=O)c1ccc(N2CCOCC2)nc1 | 73* | 4 | -11 | -4 | 13 | 1
Cc1cccc(Nc2nc(N)c([N+](=O)[O-])c(NCCO)n2)c1 | 47* | -2 | -7 | . | -2 | -1
